# Screening data deposited in PubChem BioAssay by Broad Institute.
# HIV Env fusion: blocks HIV Env-driven cell-cell fusion; inhibition, % at 12.3 µM; 360,000 tested, 1.1% active; AID 651610; HeLa-JRFL Env/CEM21 cell fusion, luciferase;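 active means mean replicate inhibition score of at least 50 and every replicate individually at or above 50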;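 further: 0% = plate neutral controls and 100% = maraviroc near 300 nM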
# Ecoli rRNA inh: inhibitors of bacterial rRNA selective over humanized ribosomes; 350,000 tested, 1.6% active; GFP signal change (wild-type ribosome), % (test concentration not listed); AID 720706; E. coli WT GFP vs humanized-ribosome RFP mutants, fluorescence, 24 h; stronger effect = lower value; DMSO median 0, no signal -100;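 active means significant combined selectivity score with lowered wild-type GFP, culture density cut under 30%, mutant RFP and density less affected; inactive means any of these conditions unmet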
# GSIS activator: primary screen for activators of insulin secretion dependent on glucose, INS-1E cells, GLuc reporter luminescence; INS-1E GLuc reporter insulin secretion, 2-3 h; activation, % at 16.6 µM; 370,000 tested, 0.61% active; AID 743287;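 active means lowest replicate activation of at least 40%, so every replicate reaches that level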;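 further: 0% = median of neutral control wells and 100% = median of IBMX positive control wells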
# miR-122 sensor: inhibitors of miR-122 in Huh7 cells. Huh7 miR-122 Renilla luciferase sensor, 48 h; neutral wells = 0, positive control = 100. activation (reporter increase), % at 12.5 µM. 340,000 tested, 0.3% active;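 active means mean replicate activation score at least 90 and every replicate individually at or above 90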;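 further: higher luciferase means less miR-122 activity so hits act as miR-122 inhibitors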
# Cneo AK release: Cryptococcus neoformans lysis via adenylate kinase release; AID 651654; lysis activity, % at 15 µM; C. neoformans lysis, adenylate kinase release luminescence, 4 h; normalised: neutral wells 0, clomiphene wells 100; 360,000 tested, 0.2% active;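 active means mean lysis activity across replicates of at least 80%, whatever share of replicates individually reach that level; inactive means mean lysis activity below 80%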
#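 Material: C. neoformans cells; Schedule: 4 h static compound exposure, 37 °C, read 1 h post-reagent; Measured by: adenylate kinase release luminescence; Read-out: signal increase indicating cell lysis; Controls: Clomiphene as positive lysis control.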
# CFTR F508del cor: CFTR F508del correction in bronchial cells | CFBE cells, YFP halide quenching; stimulated with forskolin plus potentiator P3; % fluorescence drop versus neutral controls | activity (quench increase), % at 7.58 µM | 350,000 tested, 0.36% active;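 active means mean added fluorescence quench of at least 8% versus neutral control, with both replicates also reaching 8%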;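 further: cells transiently co-express mutant CFTR-F508del with the halide-sensitive YFP; corrector assay measuring rescue of mutant channel to the surface after 24 h compound exposure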
# * = called active by the depositor; nt = not tested or not shown; [ ] = another dose, or the depositor's remark. A selection: hits, their analogues and other compounds. The true share with any hit is near 3.1%.
SMILES,HIV Env fusion,Ecoli rRNA inh,GSIS activator,miR-122 sensor,Cneo AK release,CFTR F508del cor
CC1(C(=O)N/N=C/c2ccc3c(c2)OCO3)CC1(Br)Br (centres undefined),103*,-3,-6,11,1,-1
O=C(C[C@H]1C=C[C@@H](NC(=O)Nc2ccccc2)[C@@H](CO)O1)NCc1cccc(F)c1,nt,0,1,nt,nt,-5
COc1ccc(-c2n[nH]c(=S)n2-c2ccc3c(c2)OCCO3)cc1,6,nt,12,-6,1,nt
O=P(OC1CCCCC1)(OC1CCCCC1)C(O)c1c(Cl)cccc1Cl (centres undefined),59*,nt,nt,38,4,nt
COc1ccccc1C#Cc1ccc2c(c1)O[C@H](CN(C)C(C)=O)[C@@H](C)CN([C@H](C)CO)S2(=O)=O,2[16.7 µM],-7,-7,24[16.7 µM],-12,-2
CN(C)c1ccc2c(c1)[C@H]1C[C@@H](CC(=O)N3CCCCC3)O[C@@H](CO)[C@H]1O2,nt,4,-6,nt,nt,-3
CCOC(=O)c1cnc2c([N+](=O)[O-])cnn2c1C,14,8,9,1,0,1
O=C(C[C@@H]1C[C@@H]2c3cc(NC(=O)Cc4ccncc4)ccc3O[C@@H]2[C@@H](CO)O1)NCc1ccccn1,-2[16.7 µM],2,-27,-1[16.7 µM],nt,-2
C[C@@H]1CCCCO[C@H](CN(C)Cc2ccc3c(c2)OCO3)[C@H](C)CN([C@H](C)CO)C(=O)c2cc(NC(=O)Nc3cccc4ccccc34)ccc2O1,3[16.7 µM],-2,-25,0[16.7 µM],88*,-3
CO[C@@H]1CN(C)C(=O)c2ccc(NC(C)=O)cc2OC[C@@H](C)N(C(=O)c2ccccn2)C[C@H]1C,-37[16.7 µM],1,5,-3[16.7 µM],95*,1
Cc1ccc(NC(=O)Cc2nc(-c3c[nH]c(C(=O)N4CCCC4)c3)cs2)c(C)c1,-2,nt,-3,-8,-3,8.8*
C[C@@H]1CN([C@H](C)CO)S(=O)(=O)c2ccc(-c3ccc(C#N)cc3)cc2O[C@H]1CN(C)C,-15[16.7 µM],-2,48*,20[16.7 µM],-21,1
CCc1ccc(O)c(-c2cc(C(=O)Nc3cccnc3)[nH]n2)c1,-180,-37*,-10,0,-1,1
Cc1cc(Cl)ccc1OCC(=O)N1CC(C)CC(C)C1 (centres undefined),-37,nt,nt,-5,0,nt
Cc1ccc(SCc2cn3c(C)cc(C)nc3n2)cc1,-10,-7,-5,nt,nt,1
C[C@H](CO)N1C[C@H](C)[C@@H](CN(C)Cc2ccccn2)Oc2ncc(C3=CCCCC3)cc2C1=O,-9[16.7 µM],2,3,nt,nt,0
C[C@H](CO)N1C[C@H](C)[C@@H](CN(C)C(=O)Nc2ccc(C(F)(F)F)cc2)Oc2ccc(NC(=O)Nc3ccc(F)cc3)cc2CC1=O,-9[16.7 µM],0,-19,-6[16.7 µM],3,-2
CSc1ccccc1NC(=O)C1CC(c2c(F)cccc2Cl)=NO1 (centres undefined),4,-25*,-3,47,1,1
COc1ccc(C(=O)Cc2ccc3c(c2)OCO3)c(O)c1,-65,nt,41*,nt,nt,nt
CCOC(=O)COc1nc2c(c(-c3ccco3)c1C#N)CCc1ccccc1-2,57*,3,5,3,-4,4
CCOC(=O)COC(=O)c1ccc(O)cc1,-14,nt,nt,3,-3,nt
CCN(CC)S(=O)(=O)c1ccc(C)c(NC(=O)CSc2ncc(C(F)(F)F)cc2Cl)c1,22,nt,169*,nt,nt,nt
O=C(C[C@@H]1CC[C@H]2[C@@H](COC[C@H](O)CN2Cc2ccccc2F)O1)NC1CCC1,1[16.7 µM],1,0,7[16.7 µM],97*,0
COc1ccc(NC(=O)Nc2ccc3c(c2)CC(=O)N([C@H](C)CO)C[C@H](C)[C@H](CN(C)S(=O)(=O)c2ccc(F)cc2)O3)cc1,19[16.7 µM],1,2,-1[16.7 µM],0,0
CCn1c(C)nc2cc(C(=O)N/N=C/c3ccc(OC)c(O)c3)ccc21,5,-23*,nt,nt,nt,nt
SMILES,HIV Env fusion,Ecoli rRNA inh,GSIS activator,miR-122 sensor,Cneo AK release,CFTR F508del cor
O=C1NC(c2ccccc2)c2c(-c3ccccc3)n[nH]c21 (centres undefined),-13,22,54*,nt,nt,4
COc1cccc(C(=O)NCCN2C(=O)S/C(=C/c3cccs3)C2=O)c1OC,-11,-39*,14,nt,nt,-4
Cc1cc(S(=O)(=O)NCCc2ccccc2)c(C)s1,-29,nt,nt,226*,2,nt
CCCNC(=O)CCCCn1c(=S)[nH]c2c([nH]c3ccc(OC)cc32)c1=O,-2,18,7,nt,nt,1
COc1cc2c(cc1NC(=O)c1ccc(C)c([N+](=O)[O-])c1)oc1ccccc12,-28,nt,53*,-4,6,nt
CCOC(=O)CN1C(=O)S/C(=C\c2ccc(-c3ccc(C(=O)O)c(Cl)c3)o2)C1=O,-2,-24*,-8,-5,-1,-1
CCCC(=O)Nc1ccc2c(c1)C(=O)N(C)[C@@H]1CC[C@@H](CC(=O)Nc3cn(C)nc3C)O[C@H]1CO2,nt,4,-2,25[16.7 µM],-1,-2
COC(=O)C[C@@H]1CC[C@H]2[C@H](COc3ccc(NC(=O)Nc4ccc(C)cc4)cc3C(=O)N2C)O1,-1[16.7 µM],-5,-10,6[16.7 µM],-1,0
Cc1cc(/C=C(\C#N)C(=O)NCCc2c[nH]c3ccccc23)c(C)n1C,14,-38*,-2,nt,nt,-1
Cn1c(N)c(C(=O)COC(=O)c2ccc(Cl)c(S(=O)(=O)N3CCCC3)c2)c(=O)n(C)c1=O,28,-26*,21,-7,3,0
COc1ccccc1/C=N/NC(=O)c1ccccc1Cl,12,18,14,nt,nt,nt
O=C(C(Cc1ccccc1)N1C(=O)c2ccccc2C1=O)N1c2ccccc2CCc2ccccc21 (centres undefined),66*,6,3,nt,nt,-2
COc1cccc(CN2c3ccc(Br)cc3C(=O)CS2(=O)=O)c1,0,-37*,14,5,-1,-3
COc1ccc2c3c(n(C)c2c1)[C@@H](CO)N(Cc1ccccc1Cl)CC31CCN(C(=O)CN(C)C)CC1,nt,-2,-13,nt,nt,0
